Structures are written as SMILES.

One may read the IC50 as the point on the concentration scale where inhibition reaches its midpoint. High values mean weaker potency in that assay, low ones greater potency in that assay.

One assay has as its system HL-60. In words: Inhibitory activity against HL-60 (human, promyelocytic leukemia) cell line. The assay is classed as functional, cell-based. The gist of the method:
(§1)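 Cells kept in log phase in RPMI-1640 with 10% FBS and 1% penicillin-streptomycin, humidified 5% CO2/95% air, 37 °C. Viability read by CellTiter 96 aqueous proliferation assay (microplate optical density). Drug-treated optical densities compared with untreated controls; IC50 obtained by nonlinear regression.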

Another assay has as its system U373 MG. The assay can be described thus: Inhibitory activity against U373-MG (human, glioblastoma) cell line. The assay is classed as functional, cell-based, U-373MG ATCC. The gist of the method:
(§2)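 Maintained in log phase in MEM with 10% FBS and 1% penicillin-streptomycin at 37 °C in humidified 5% CO2. Cell proliferation read with CellTiter 96 aqueous assay by optical density. Treated versus untreated control; IC50 calculated by nonlinear regression.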

The test system of a further assay is BXPC-3. In words: Inhibitory activity against BxPC3 (human,pancreas,adenocarcinoma) cell line. It is filed as functional, cell-based. A digest of the protocol: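 BxPC3 grown in log phase in RPMI-1640 plus 10% FBS, 10 mM HEPES, 1.5 g/L NaHCO3, sodium pyruvate and 1% penicillin-streptomycin, at 37 °C under 5% CO2. CellTiter 96 aqueous proliferation readout by optical density. Treated wells compared with untreated controls; IC50 from nonlinear regression.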

The test system of a further assay is CEM-SS. In words: Inhibitory activity against CEM-SS (human T-4 lymphoblastoid clone) cell line. It is filed as functional, cell-based. The gist of the method:
as §1

Another assay relates to SCC-25. The assay can be described thus: Inhibitory activity against SCC-25 (human, squamous cell carcinoma, tongue) cell line. It is filed as functional, cell-based. The gist of the method:
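SCC-25 cultured in log phase in DMEM with 10% FBS, 400 ng/mL hydrocortisone and 1% penicillin-streptomycin, humidified 5% CO2/95% air, 37 °C. CellTiter 96 aqueous assay, optical density compared with untreated cells; IC50 from nonlinear regression.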

The subject of another assay is SK-LU-1. The assay can be described thus: Inhibitory activity against SK-LU-1 (human,lung,adenocarcinoma) cell line. It is filed as functional, cell-based. A digest of the protocol:
as §2

In the next assay the test system is HT-29. In words: Inhibitory activity against HT-29 (human,colon,adenocarcinoma) cell line. The assay is classed as functional, cell-based. A digest of the protocol: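 Colon line kept in log phase in McCoy's 5A modified medium with 10% FBS and 1% penicillin-streptomycin, 37 °C, 5% CO2 humidified. Proliferation measured by CellTiter 96 aqueous assay (optical density) against untreated cells; IC50 fitted by nonlinear regression.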

In another assay the test system is BG-1 cell line. The assay can be described thus: Inhibitory activity against BG-1 (human, […] adenocarcinoma) cell line. It is filed as functional, cell-based. A digest of the protocol: as §1
Another assay relates to MCF7. The assay can be described thus: Inhibitory activity against MCF-7/WT-2'' (human, breast carcinoma) cell line. It is filed as functional, cell-based. A digest of the protocol:
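MCF7/WT-2' grown in log phase in D-MEM/F-12 with 10% FBS, 10 μg/mL insulin and 1% penicillin-streptomycin, 37 °C, 5% CO2. Read-out was CellTiter 96 aqueous proliferation assay (optical density) versus untreated control. IC50 derived by nonlinear regression.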

The next assay concerns HeLa. In words: Inhibitory activity against HeLa (human, epitheloid carcinoma, cervix) cell line. It is filed as functional, cell-based. A digest of the protocol: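 HeLa maintained in log phase in DMEM, 10% FBS, 1% penicillin-streptomycin, humidified 5% CO2 at 37 °C. Growth quantified with CellTiter 96 aqueous assay by microplate optical density. Values expressed relative to untreated controls; IC50 by nonlinear regression.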

In the assay on HL-60, `CCCCCCCCCCCCSCC(COP(=O)(O)OCC1OC(n2ccc(N)nc2=O)[C@@H](O)C1O)OCCCCCCCCCC` (some centres not stated) returned an IC50 of 67300 nM.

Regarding `CCCCCCCCCCCCSCC(COP(=O)(O)OC[C@H]1O[C@@H](n2ccc(N)nc2=O)C(F)(F)[C@@H]1O)OCCCCCCCCCC` (some centres not stated), the IC50 was 290 nM with U373 MG; 1590 nM in the assay on BXPC-3; 600 nM with CEM-SS; 1800 nM in the assay with HL-60; 590 nM with SCC-25; 1120 nM with SK-LU-1. Further, the IC50 in the assay with HT-29 was 750 nM; in the assay on BG-1 cell line, 1840 nM; in the assay on MCF7 it was 1730 nM; in the assay with HeLa it was 690 nM.

With `Nc1ccn([C@@H]2O[C@H](CO)[C@@H](O)[C@@H]2O)c(=O)n1` [CYTARABINE], in the assay with HL-60, 760 nM corresponded to half-maximal inhibition (IC50).

For the compound `Nc1ccn([C@@H]2O[C@H](CO)[C@@H](O)C2(F)F)c(=O)n1` [GEMCITABINE], the IC50 came out at 130 nM in the assay with U373 MG; 160 nM with BXPC-3; 30 nM in the assay with CEM-SS; 330 nM in the assay with HL-60; 47 nM with SCC-25; 55 nM with SK-LU-1. For the same compound, the IC50 in the assay on HT-29 turned out to be 43 nM; in the assay with BG-1 cell line, 680 nM; with MCF7 it was 1660 nM; in the assay on HeLa it was 8 nM.

The values are drawn from ChEMBL document CHEMBL1145096, “Synthesis and cytotoxic activity of two novel 1-dodecylthio-2-decyloxypropyl-3-phosphatidic acid conjugates with gemcitabine and cytosine arabinoside” (J Med Chem, 2003).
